Test results taken from ChEMBL document CHEMBL2021903, “3-Deoxy-3,4-dehydro analogs of XM462. Preparation and activity on sphingolipid metabolism and cell fate” (Bioorg Med Chem, 2012).
The source made the active and inactive calls. No cut-off for these calls is given here.

Key:
[1] = system: HCT-116; test: Induction of apoptosis in human HCT116 cells at 30 uM after 14 hrs by Annexin V-propidium iodide staining based flow cytometry; type: functional, cell-based
How it was run: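 HCT116 (clone 40–16) in low-glucose DMEM with 10% FBS and 1% penicillin–streptomycin, seeded 2.5×10⁵ cells/mL. After 24 h, medium replaced with compound-containing medium; ethanol vehicle to controls. After incubation, cells PBS-washed, trypsinized, stained with Annexin V and propidium iodide, analysed by flow cytometry. Mean ± SD, 3 experiments in triplicate.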

[2] = target: T1, Acid ceramidase (Homo sapiens) (UniProt Q13510); test: Inhibition of aCDase using RBM14C16 as substrate at 16 uM after 1 hr by HPLC-FD analysis
T1 sequence (whole entry): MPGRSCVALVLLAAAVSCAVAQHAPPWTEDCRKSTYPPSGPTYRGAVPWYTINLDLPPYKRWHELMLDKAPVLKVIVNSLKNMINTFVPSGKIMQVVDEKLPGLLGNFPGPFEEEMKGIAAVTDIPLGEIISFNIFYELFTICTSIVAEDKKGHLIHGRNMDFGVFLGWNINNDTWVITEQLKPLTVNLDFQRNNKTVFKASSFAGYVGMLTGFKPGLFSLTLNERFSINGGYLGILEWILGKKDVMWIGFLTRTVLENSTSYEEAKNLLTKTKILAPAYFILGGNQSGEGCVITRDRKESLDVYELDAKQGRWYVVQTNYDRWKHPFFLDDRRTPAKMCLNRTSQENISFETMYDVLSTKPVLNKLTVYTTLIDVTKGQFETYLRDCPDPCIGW

[3] = target: T1, Acid ceramidase (Homo sapiens); test: Inhibition of aCDase in Moh.pAS AcCer10X cells using RBM14C16 as substrate at 16 uM after 1 hr by HPLC-FD analysis; type: cell-based

Structure (SMILES): CCCCCCCCCCCCC/C=C/[C@@H](O)[C@H](CO)NC(=O)CCCCCCC
- Activity [1]: Active

Structure (SMILES): CCCCCCCCCCCCC/C=C/[C@@H](O)[C@H](CO)NC(=O)C(C)(C)C
- inhibition [2]: 50%
- inhibition [3]: 50%

Structure (SMILES): CCCCCCCCCCCCCCC[C@@H](O)[C@H](CO)NC(=O)C(C)(C)C
- inhibition [2]: 50%
- inhibition [3]: 50%
